Source: PubChem BioAssay
H69AR inhibit – growth inhibitors of human H69AR lung tumor cells; 85,000 compounds, 6% hits; AID 598; viability, % at 10 µM; H69AR lung tumor viability, ATP luminescence, 72 h; stronger effect = lower value;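 active = viability at or below 40%; inactive = viability above 40%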;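 also: multidrug resistant small cell line overexpressing MRP-1 efflux transporter; 100% = mean luminescence of untreated control wells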
Fibroblast inh – blocks proliferation of human lung fibroblasts. LL 47 human lung fibroblast viability, ATP luminescence; stronger effect = lower value. viability, % at 10 µM. 85,000 compounds, 1.1% hits;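 active = viability at or below 50% in the single dose screen; inactive = viability above 50%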;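 also: compound exposure lasted 72 h before the ATP readout; 100% = median luminescence of untreated cell-only wells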
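material = human LL 47 lung fibroblast cells | dosing = compounds added from tenfold dosing solution, 0.1% DMSO final | timing = overnight cell rest, 72 h compound treatment at 37 °C | measured by = CellTiter-Glo luminescence measuring cellular ATP | evaluation = % viability versus median cells-only luminescence | control set = cell-only wells, no compound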
HCT116 bCat-KO – beta-catenin-lacking colon tumor cell growth suppression; HCT116 beta-catenin knockout viability, CellTiter-Glo, 60 h; stronger effect = lower value; viability, % at 10 µM; 140,000 compounds, 1.5% hits;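 active = viability at or under a set limit, the compound median less 4 SD, cut at about 6% in these data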;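 also: 0% = Hyamine 1622 control at 20 µM and 100% = untreated cell control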
HUVEC inhibit – inhibitors of human endothelial cell proliferation; HUVEC proliferation, CellTiter-Glo luminescence, 72 h; stronger effect = lower value; viability, % at 10 µM (by protocol); 86,000 compounds, 1.1% hits;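 active = viability at or below 30%; inactive = viability above 30%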;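 also: 100% = median luminescence of DMSO-only cell control wells on each plate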
HCT116 PTEN-null – PTEN-deleted cell growth suppression. HCT116 PTEN-null viability, CellTiter-Glo, 60 h; stronger effect = lower value. viability, % at 10 µM. 140,000 compounds, 1.2% hits. AID 827;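 active = viability at or below a set limit, 4 SD under the median of all tested compounds, cut at about 3.7% in these data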;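 also: PTEN knockout HCT116 line with beta catenin targeted HCT116 as companion control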
Starred values were filed as active, the others as inactive; . = not tested or not shown. Shown is part of a subset that was picked to be rich in hits.

SMILES	H69AR inhibit	Fibroblast inh	HCT116 bCat-KO	HUVEC inhibit	HCT116 PTEN-null
COc1cc(Nc2ccc(C)cc2)c([N+](=O)[O-])nc1[N+](=O)[O-]	6.2*	39*	23	42	21
O=C(CSc1nnc(NC(=O)c2ccc(S(=O)(=O)N3CCOCC3)cc2)s1)Nc1ccccc1C(F)(F)F	.	.	78	.	83
CCc1nc2ccccc2c(=O)n1NC(=O)c1c(O)c2cccc3c2n(c1=O)CCC3	26*	95	71	95	75
Cc1ccc2[nH]c(=O)c(C3C(C#N)=C(N)Oc4c3ccc3cccnc43)cc2c1 (configuration not stated)	10*	69	10	4.9*	8
CC(Nc1ccccc1)C(=O)Nc1ccc(F)cc1 (configuration not stated)	.	.	84	.	93
O=c1c2ccccc2nc(/C=C/c2ccc([N+](=O)[O-])cc2)n1CCCO	.	.	55	.	56
CC(C)(C)c1ccc(C(=O)NNC(=O)c2ccc(Cl)cc2)cc1	.	.	74	.	73
Cc1cc(C)c2c(N)c3ccccc3nc2n1	.	.	2.9*	.	3.2*
O=C(c1nnc(Cc2ccc(Cl)cc2)o1)N1CCc2ccccc2C1	105	106	1.1*	109	0.6*
COc1ccc(N2C(=O)/C(=C/c3ccc([N+](=O)[O-])cc3)C=C2c2ccccc2)cc1	21*	61	38	56	47
CCC(c1nnnn1C1CCCCC1)N(Cc1ccco1)Cc1cc2ccc(OC)cc2[nH]c1=O (configuration not stated)	15*	93	3.0*	53	18
Cc1cccc(N=C2NN=C(c3c(C)[nH]c4ccccc34)CS2)c1	.	.	2.7*	.	4
C=CCNCCOc1ccc(C(C)(C)c2ccccc2)cc1	.	.	74	.	77
COc1ccccc1NC(=O)N(Cc1ccc2c(c1)OCO2)Cc1nc2ccccc2c(=O)[nH]1	9.4*	74	97	63	109
CN1CCN(c2ccc(Cl)cc2NC(=O)C2COc3ccccc3O2)CC1 (configuration not stated)	30*	82	72	71	78
CCOC(=O)c1[nH]c(C)c(C(=O)NCc2ccc(C)cc2)c1C	91	97	91	59	68
CCOC(=O)C(C)/C(C)=N/NC(N)=S (configuration not stated)	.	.	103	.	110
N#Cc1c(N)nc(SCC(=O)C23CC4CC(CC(C4)C2)C3)c(C#N)c1-c1ccc(Cl)cc1	16*	77	65	53	79
O=C(NC1CCCCC1)N(Cc1cc2cc3c(cc2[nH]c1=O)OCCO3)C1CCCCC1	36*	85	74	85	77
Cn1c(N=NC(=O)c2ccccc2)c(O)c2ccccc21	.	.	91	.	92
Oc1ccc(-c2csc(-c3ccccc3)n2)cc1O	20*	72	83	29*	84
Cc1cccc(-n2c(SCC(=O)N3CC(=O)Nc4ccccc43)nc3ccccc3c2=O)c1C	.	.	50	.	36
Cc1nc([N+](=O)[O-])c(Sc2nc3ccccc3[nH]2)n1Cc1ccccc1	.	.	11	.	16
O=C(O)C1CCCCC1C(=O)Nc1cccc2ccccc12 (configuration not stated)	83	108	91	92	94
CCOC(=O)Cn1c(=O)oc2cc(S(=O)(=O)Nc3cc(OCC)ccc3OCC)ccc21	110	97	76	100	75
SMILES	H69AR inhibit	Fibroblast inh	HCT116 bCat-KO	HUVEC inhibit	HCT116 PTEN-null
Cc1cccc(NC(=O)/C=C/c2ccc([N+](=O)[O-])s2)c1	.	.	2.8*	.	1.1*
Cc1ccc(CNc2cc(-c3nn4c(C)nnc4s3)ccc2C)s1	59	62	92	36	98
O=C(NCc1ccccc1)c1c(O)c2cccc3c2n(c1=O)CCC3	73	96	58	97	55
CC(C)c1c(Cl)c(O)c(-c2ccccc2)c(=O)n1-c1ccc(F)cc1	.	.	92	.	94
Cc1cc(NCCCN2CCOCC2)n2ncc(-c3ccccc3)c2n1	26*	86	87	83	87
c1ccc(-c2oc3ncnc(NCCCn4ccnc4)c3c2-c2ccccc2)cc1	29*	80	25	38	18
N#Cc1c(/N=C/c2ccco2)oc(-c2ccccc2)c1-c1ccccc1	98	92	98	109	103
Cc1ccc(C(=O)N/C(=C\c2ccco2)C(=O)NCCCn2ccnc2)cc1C	.	.	103	.	101
Cc1cc(NCCCO)n2c(nc3ccccc32)c1C#N	.	.	104	.	98
Cc1ccc(S(=O)(=O)NCCC(=O)Nc2ccc(C)cc2C(=O)c2ccccc2)cc1	.	.	77	.	80
O=C(/C=C/c1cccc(C(F)(F)F)c1)Nc1cccc(C(F)(F)F)c1	.	.	3.8*	.	2.3*
Cc1ccc2sc(NC(=O)CN3C(=O)CCC3=O)nc2c1C	98	99	105	104	108
COC(=O)c1sc(NC(C)=O)c(C(=O)OC)c1C	92	95	93	88	88
CCC(=O)N1CCc2cc(Br)cc(S(=O)(=O)N3CCCCCC3)c21	75	104	86	100	79
COCCCn1c(C2CCCCC2)nc2oc3cc(OC)ccc3c(=O)c2c1=O	80	94	96	108	88
CCn1c(SCC(=O)NC2CCCCC2)nc2c(c1=O)SC(C)C2 (configuration not stated)	39*	94	100	90	91
CC(=O)c1ccc(NC(=O)c2ccc(S(=O)(=O)N3CCCC3)cc2)cc1	80	103	96	99	102
Cc1ccc([N+](=O)[O-])cc1N(CC(=O)Nc1ccc(S(=O)(=O)Nc2cccc(C(F)(F)F)c2)cc1)S(C)(=O)=O	.	.	55	.	44
O=S(=O)(NCc1ccccc1)c1ccc(S(=O)(=O)N2CCCCC2)cc1	82	98	72	91	80
Cc1cccc(NC(=O)CCNC(=O)c2ccco2)c1	.	.	92	.	99
COc1ccc(N2C(N)=C(C#N)C(c3cccnc3)C3=C2CC(C)(C)CC3=O)cc1 (configuration not stated)	18*	80	69	65	67
Cc1ccc(S(=O)(=O)N2CCN(C(=O)CN3CCOCC3)C2c2ccccc2)cc1 (configuration not stated)	7.1*	98	81	80	77
O=C(/C=C/c1cccc2ccccc12)c1ccncc1	.	.	1.0*	.	0.9*
CC1CCC(C(=O)c2c(O)c3ccccc3oc2=O)CC1 (configuration not stated)	57	85	55	13*	71
CCSc1nnc(NC(=O)[C@@H](NC(=O)c2ccc(C(C)(C)C)cc2)C(C)C)s1	.	.	84	.	73
CSc1nsc(/C=C/Nc2ccc(Cl)cc2)c1C#N	.	.	83	.	79
COc1ccccc1N1CCN(C(=O)COc2ccc(Cl)cc2Br)CC1	17*	97	82	68	69
COc1ccc(Cc2nnc(SCC(=O)N3CCc4ccccc4C3)o2)cc1	92	102	78	90	95
Cc1ccc(S(=O)(=O)N2CCCC(C(=O)Nc3ccc(NC(=O)c4ccccn4)cc3)C2)cc1 (configuration not stated)	21*	76	8	75	20
